Positions count from the first letter of the chain named.
What was measured:
Ac-AChBP [1] = target: T1, Ac-AChBP (Aplysia californica, UniProt Q8WSF8); test: affinity by tryptophan fluorescence quenching; assay type: binding
T1 sequence (Q8WSF8 20-236): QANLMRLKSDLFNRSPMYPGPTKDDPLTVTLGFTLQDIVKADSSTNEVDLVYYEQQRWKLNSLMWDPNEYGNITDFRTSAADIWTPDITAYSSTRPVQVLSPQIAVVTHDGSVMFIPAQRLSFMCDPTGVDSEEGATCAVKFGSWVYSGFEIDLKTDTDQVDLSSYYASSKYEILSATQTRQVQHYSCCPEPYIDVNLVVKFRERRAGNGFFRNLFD
Outline: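 Untagged wild-type Ac-AChBP, purified from Sf21 insect cells, at 1 μM in binding sites, equilibrated with a dilution series of test compound for 1 h. Tryptophan fluorescence read on a plate reader: excitation 280 nm, emission 340 nm (slit 8 nm). Data normalised and pKi obtained by fitting a sigmoidal dose–response curve.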

solubility = assay type: physicochemical; conditions: in words
human α7 nAChRs = human α7 nAChRs (Homo sapiens, UniProt P36544); test: electrophysiology on Xenopus oocytes expressing human α7 nAChR; assay type: cell-based
Sequence of human α7 nAChRs (P36544 23-502): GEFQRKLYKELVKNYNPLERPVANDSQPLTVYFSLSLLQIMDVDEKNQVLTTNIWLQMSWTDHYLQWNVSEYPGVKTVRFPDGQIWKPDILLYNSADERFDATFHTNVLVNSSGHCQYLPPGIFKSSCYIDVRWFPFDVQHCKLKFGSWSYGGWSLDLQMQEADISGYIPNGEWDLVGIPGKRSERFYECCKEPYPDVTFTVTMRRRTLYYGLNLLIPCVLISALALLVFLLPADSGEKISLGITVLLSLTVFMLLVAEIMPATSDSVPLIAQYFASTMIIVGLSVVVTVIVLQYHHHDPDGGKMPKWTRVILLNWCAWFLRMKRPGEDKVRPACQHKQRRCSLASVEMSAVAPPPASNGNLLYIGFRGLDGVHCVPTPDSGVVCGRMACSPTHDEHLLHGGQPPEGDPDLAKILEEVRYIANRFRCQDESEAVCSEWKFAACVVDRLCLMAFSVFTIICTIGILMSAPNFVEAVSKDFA

Ac-AChBP [2] = target: T1, Ac-AChBP; test: titration of AO with Ac-AChBP by AO fluorescence quenching; assay type: binding; conditions: AO 100 μM titrated with Ac-AChBP, absence of nicotine
Outline: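 Test compound at 100 μM was titrated with increasing Ac-AChBP. Its own fluorescence was monitored with excitation at 495 nm and emission at 525 nm (slit 10 nm). A competition arm, where indicated, included 1 mM nicotine.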

Ac-AChBP [3] = target: T1, Ac-AChBP; test: isothermal titration calorimetry; assay type: binding; conditions: 25°, PBS
Outline: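 The protein was dialysed into PBS and the test compound was dissolved in the same buffer. Titrations ran on a VP-ITC microcalorimeter at 25°. Heat of dilution from ligand titrated into buffer alone was subtracted as background. Data were fitted by non-linear least squares to a one-set-of-sites model.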

Ac-AChBP Y193A = target: T2, Ac-AChBP Y193A (Aplysia californica, UniProt Q8WSF8, Y212A); test: radioligand displacement on mutant Ac-AChBP Y193A; assay type: binding; conditions: Y193 mutated to alanine
T2 sequence (Q8WSF8 20-236 Y212A): T1 sequence (Q8WSF8 20-236) with Y193A

Ac-AChBP [4] = target: T1, Ac-AChBP; test: biochemical; assay type: binding
human α7 nAChR = human α7 nAChR (Homo sapiens, UniProt P36544); test: radioligand displacement; assay type: binding
Sequence of human α7 nAChR (P36544 23-502): as above
Outline: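 SH-SY5Y neuroblastoma cells expressing human α7 nAChR were washed three times, stored as frozen pellets at −80 °C, then resuspended in ice-cold buffer and sonicated. Incubation used PBS/20 mM Tris pH 7.4/0.05% Tween, test compound at 10−3–10−11 M and [3H]MLA at 2 nM final, for 1.5 h at room temperature with shaking and protected from light. Bound label was collected on PEI-pretreated GF/C filters, washed with ice-cold 50 mM Tris pH 7.4 and counted. Curves were fitted by non-linear least squares; mean±s.e.m. of ≥3 independent experiments.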

Ac-AChBP [5] = target: T1, Ac-AChBP; test: equilibrium titration of binding sites by tryptophan fluorescence quenching; conditions: Ac-AChBP 20 μM binding sites
Outline: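 Ac-AChBP (20 μM in binding sites) was titrated with rising test compound until quenching fell below 8%. Tryptophan emission was read at 340 nm with excitation at 280 nm. Stoichiometry came from a straight line fitted through the average of the plateau points.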

Ac-AChBP Y186A = target: T3, Ac-AChBP Y186A (Aplysia californica, UniProt Q8WSF8, Y205A); test: radioligand displacement on mutant Ac-AChBP Y186A; assay type: binding; conditions: Y186 mutated to alanine
T3 sequence (Q8WSF8 20-236 Y205A): T1 sequence (Q8WSF8 20-236) with Y186A

CN(C)c1ccc2cc3ccc(N(C)C)cc3nc2c1 [AO, acridine orange]
Ki (Ac-AChBP [1]): 1.58 µM
solubility (solubility): highly soluble
IC50 (human α7 nAChRs): 7.3 µM
stoichiometric ratio at which Ac-AChBP quenched AO fluorescence (Ac-AChBP [2]): 0.3
stoichiometric ratio (n) by ITC (Ac-AChBP [3]; 0.5 mM ligand into 20 μM Ac-AChBP): 3–4
Kd (Ac-AChBP [3]; Kd by ITC): 1.86 µM

Cc1cc(C)nc(C(=N)Nc2nc(-c3ccccn3)cc3ccccc23)n1 [VUF9432, 4,6-dimethyl-N-(3-(pyridin-2-yl)isoquinoline-1-yl)-pyrimidine-2-carboximidamide]
affinity for Ac-AChBP Y193A mutant (Ac-AChBP Y193A): loss of affinity
Ki (Ac-AChBP [4]): 11 µM
pKi for α7 nAChR (human α7 nAChR; [3H]MLA displacement, radioligand not fully displaced): around five
displacement of [3H]MLA at the highest concentration tested (human α7 nAChR; highest concentration tested): not fully displaced
solubility (solubility): not very soluble
effect on α7 nAChR expressed in oocytes (human α7 nAChRs; data not shown): did not observe any effect
stoichiometric ratio ligand/AChBP (ligands per protomer/binding site) (Ac-AChBP [5]): three
affinity for Ac-AChBP Y186A mutant (Ac-AChBP Y186A): loss of affinity

Nc1nc(-c2ccccn2)cc2ccccc12 [compound 2, 1-Amino-3-(2-pyridyl)isoquinoline]
stoichiometric ratio ligand/AChBP (ligands per protomer/binding site) (Ac-AChBP [5]): multiple copies

Nc1nc(-c2cccnc2)cc2ccccc12 [compound 3, 1-Amino-3-(3-pyridyl)isoquinoline]
stoichiometric ratio ligand/AChBP (ligands per protomer/binding site) (Ac-AChBP [5]): multiple copies
